Screening data from PubChem BioAssay.
Shown are actives, neighbours in structure and some others; about 1.5% of the full set was active somewhere.
APJ antagonist: antagonists of human apelin receptor APJ, primary screen, CHO-K1 cells, beta-arrestin complementation, luminescence | actives 0.32% (n = 330,000) | inhibition, % at 20 µM | AID 2521, 2010;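 active = inhibition above about 40% at 20 µM, limit read from the data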;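 note: cells challenged with 10 nM apelin-13 agonist together with compound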
APJ agonist: agonists of human apelin receptor APJ, primary screen, CHO-K1 cells, PathHunter beta-arrestin, luminescence. AID 2520, 2010. P35414. 0% DMSO wells, 100% apelin. actives 0.11% (n = 330,000). activation, % at 20 µM;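 active = activation more than six SD over the plate average, tested at 20 µM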
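Assay system – PathHunter CHO-K1 APJ (AGTRL-1) beta-arrestin reporter cells · Compound – one dose, 20 µM compound, 1% DMSO · Timing – compound 90 min 25 °C, reagent 1 h · Measured by – luminescence from split beta-galactosidase complementation, Galacton Star/Emerald II substrate · Measure – beta-arrestin recruitment to APJ as agonist activity, luminescent signal · Benchmarks – DMSO vs Apelin-13 10 nM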
CCR6 antagonist: CCR6 receptor antagonists, primary screen, cell-based, CHO-K1, luminescence, beta-arrestin, uHTS; C-C chemokine receptor type 6 (Homo sapiens), P51684; CHO-K1 CCR6 PathHunter beta-arrestin, CCL20-stimulated; inhibition, % at 20 µM; actives 0.49% (n = 340,000);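 active = compounds whose inhibition of the agonist-driven luminescence signal at 20 µM reaches about 50%, limit read from the data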;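 note: cells stimulated with CCL20 at 14 nM final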
iPSC survival up: enhancers of single-cell hiPSC survival, primary screen, ATPlite luminescence. 100% = ROCK inhibitor wells, 0% = DMSO. survival enhancement, % at 20 µM. actives 0.044% (n = 360,000). AID 602274, 2012; in the data active = survival enhancement above about 18%;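 note: cells exposed to compounds for 16 hours before the ATP read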
EBI2 block: EBI2 receptor antagonists, beta-arrestin recruitment, primary screen, cell-based, luminescence, 7a,25-OHC stimulation, uHTS; actives 0.81% (n = 360,000); 7a,25-OHC stimulated; inhibition, % at 5 µM; G-protein coupled receptor 183 (Homo sapiens), P32249; in the data active = inhibition above about 38%;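 note: enzyme fragment complementation signal reports receptor beta-arrestin coupling in cells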
Target sequence (P32249 whole entry, looked up, the tested form may be a part): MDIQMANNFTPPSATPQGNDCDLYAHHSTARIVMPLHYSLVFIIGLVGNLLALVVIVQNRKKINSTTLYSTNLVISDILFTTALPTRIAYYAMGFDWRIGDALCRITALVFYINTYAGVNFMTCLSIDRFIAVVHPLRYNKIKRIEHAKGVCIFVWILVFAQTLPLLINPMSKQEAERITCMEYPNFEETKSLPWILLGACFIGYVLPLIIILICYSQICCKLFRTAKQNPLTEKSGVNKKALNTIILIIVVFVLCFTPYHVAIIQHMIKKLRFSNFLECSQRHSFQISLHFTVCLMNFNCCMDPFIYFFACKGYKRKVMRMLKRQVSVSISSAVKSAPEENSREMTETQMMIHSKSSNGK
CXCR6 block: CXCR6 receptor inhibitors, primary screen, cell-based, beta-arrestin, luminescence, CHO-K1 PathHunter, 1536-well; actives 0.36% (n = 360,000); AID 602244, 2012; C-X-C chemokine receptor type 6 (Homo sapiens), O00574; inhibition, % at 20 µM; in the data active = inhibition above about 34%, passing the limit was not always enough;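 note: antagonist mode with CXCL16 agonist at 10 nM final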
Each line names hits and unclear results; the compound was inactive in the other large screens.

Cc1ccc2ccc(C(Nc3cccc(C(F)(F)F)c3)c3cccnc3)c(O)c2n1 (stereo not drawn)	CCR6 antagonist 53, CXCR6 block 40
COc1ccc(OC)c(S(=O)(=O)ON2C(=O)c3ccccc3C2=O)c1	CCR6 antagonist 57
CC1CC(C)CN(C(=O)CCNC(=O)Cn2ccc3ccccc3c2=O)C1 (stereo not drawn)	none
Cc1ccc(NC(=S)N/N=C2/CCCCc3ccccc32)cc1	none
CC(=O)/C(N=Nc1c(C)n(C)n(-c2ccccc2)c1=O)=C(\C)O	none
CC(=O)Nc1ccc(NC(=O)C(C)OC(=O)CSc2ccc(Br)cc2C)cc1 (stereo not drawn)	none
CCCCCCN1C(=O)CC(NC(=O)OCC2c3ccccc3-c3ccccc32)C/C=C\C1C(C)C (stereo not drawn)	none (no result: APJ antagonist, APJ agonist)
COc1ccc(-c2c(NC(=O)CC(C)C)n(C)c3ccccc3c2=O)cc1OC	none
O=c1ccc2c(-c3ccccc3)c3ccc(O)cc3oc-2c1	none
O=C(O)Cn1c(=O)n(Cc2ccccc2)c2ccccc21	none
CC1CN(/C=C/C=O)C(C)CC1OC(=O)c1ccccc1 (stereo not drawn)	none
C[C@@H]1CCCCO[C@@H](CN(C)S(=O)(=O)c2cccs2)[C@@H](C)CN([C@H](C)CO)C(=O)c2cc(NS(=O)(=O)c3ccccc3)ccc2O1	iPSC survival up 22 (no result: APJ antagonist, APJ agonist, CCR6 antagonist)
CCOC(=O)c1ccc(N=c2sc(C(=O)OC)cc(=O)n2Cc2ccc3c(c2)OCO3)cc1	EBI2 block 73
CC1OC(CC(=O)O)CC2=C1C(=O)c1c(O)cccc1C2=O (stereo not drawn)	CCR6 antagonist 89, CXCR6 block 74 (no result: APJ antagonist, APJ agonist)
COc1cc(OC)cc(C(=O)Nc2cccc3cccnc23)c1	none
CN(C)c1ccc(N=Nc2nccs2)cc1	CXCR6 block 51 (no result: APJ antagonist, APJ agonist, CCR6 antagonist)
CCOc1ccccc1N1C(=O)CC(Sc2n[nH]c(-c3ccccc3)n2)C1=O (stereo not drawn)	CCR6 antagonist 70
COc1ccc(NC(=O)C2CCN(S(=O)(=O)c3cccc4nonc34)CC2)cc1OC	none
CCC(c1nnnn1-c1c(C)cccc1C)N1CCN(CC)CC1 (stereo not drawn)	none (no result: APJ antagonist, APJ agonist, CCR6 antagonist)
Oc1ccc(N=Nc2ccc3c(c2)OCCO3)c(O)c1	none
CCO[C@@H]1OC(C(=O)N2CCN(Cc3ccccc3)CC2)=C[C@H](c2ccc(Br)cc2)[C@H]1CCCO	CCR6 antagonist 58, CXCR6 block 48
CCOC(=O)c1nnc2cc(-c3ccccc3)nn2c1C	none
O=C(c1ccc(Cl)cc1)N1CCC(C(=O)N2CCN(c3ncccn3)CC2)CC1	EBI2 block 48
O=C(NC(=S)Nc1ccc(-c2ccc(CO)o2)cc1)c1cccs1	APJ antagonist 51
Cc1[nH]n(-c2nc(-c3ccc(Cl)cc3)cs2)c(=O)c1N=Nc1ccc(O)cc1	EBI2 block 51
CCN(C(=O)COC(=O)CCS(=O)(=O)c1ccc(C)cc1)C1CCS(=O)(=O)C1 (stereo not drawn)	none
CCOc1ccc(NC(=O)CN(C)C(=O)c2ccc3c(c2)S(=O)(=O)N=C2CCCCCN23)cc1OCC	none (no result: APJ antagonist, APJ agonist)
CCc1ccc(-c2nc(SCC(=O)N(CC)C3CCS(=O)(=O)C3)n[nH]2)cc1 (stereo not drawn)	none
O=C(NC(=S)Nc1ccc(C(=O)N2CCOCC2)cc1)c1ccc([N+](=O)[O-])cc1	CCR6 antagonist 63
Cc1ccc(O)c(C2=NNC(c3ccc(Cl)cc3)C2)c1 (stereo not drawn)	APJ antagonist 70
COc1cc(/C=C2\SC(=O)N(Cc3ccc(F)cc3)C2=O)cc([N+](=O)[O-])c1O	CCR6 antagonist 50
COC(=O)c1cc(=O)n(CCc2ccccc2F)c(=Nc2ccc(F)c(Cl)c2)s1	EBI2 block 69
CN1CCN(C(c2ccc(Cl)cc2)c2cc(Cl)c3cccnc3c2O)CC1 (stereo not drawn)	CCR6 antagonist 63
CCOCC(=O)N1CCC(Cc2ccccc2)CC1	none
CCOC(=O)N1CCN(C(=O)COc2ccc(S(=O)(=O)NC(C)C)cc2)CC1	none
O=S(=O)(c1cccc2cnccc12)N1CCCNCC1	iPSC survival up 58
